Rows were chosen to be rich in hits. Some 2.5% of all compounds tested hit in one or more screens of this group.
MBD2 inh: inhibitors of MBD2 binding to methylated DNA, primary screen, biochemical, TR-FRET, DNA-binding domain, human | Methyl-CpG-binding domain protein 2 (Homo sapiens), Q9UBB5 | MBD2 binding to methylated oligonucleotide | inhibition, % at 4.4 µM | 370,000 compounds, 0.31% hits | AID 686964, 2013; in the data active = inhibition above about 13%
Rin1 Abl inh: inhibitors of Rin1-Abl protein binding, primary screen, biochemical, TR-FRET. inhibition, % at 7.35 µM. 360,000 compounds, 0.4% hits. Tyrosine-protein kinase ABL1 (Homo sapiens) + Ras and Rab interactor 1 (Homo sapiens), …; in the data active = inhibition above about 5%, passing the limit was not always enough
UHRF1 MBD2 ctr: UHRF1 methylated DNA binding inhibitors, primary screen, counter-screen for MBD2 inhibitor project, biochemical, TR-FRET, human UHRF1, single concentration. 370,000 compounds, 0.75% hits. inhibition, % at 4.4 µM. UHRF1 binding to methylated oligo. E3 ubiquitin-protein ligase UHRF1 (Homo sapiens), Q96T88. AID 687016, 2013; in the data active = inhibition above about 21%;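 also: UHRF1 SRA domain binding a hemimethylated CpG hairpin DNA probe; 0% = median of test compound wells and 100% = reference inhibitor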
ABHD5-PLIN5 inh: ABHD5-PLIN5 interaction inhibitors, primary screen, cell lysate, split luciferase complementation, luminescence. Perilipin-5 (Homo sapiens) + 1-acylglycerol-3-phosphate O-acyltransferase ABHD5 (Homo …. inhibition, % at 4 µM. 360,000 compounds, 0.78% hits. Split G. princeps luciferase complementation, 4 h;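 active = inhibition above the mean inhibition across every tested compound plus 3 SD, cut at about 22% in these data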;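 also: 0% = DMSO only wells and the 100% control is not disclosed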
B2AR ag: beta2AR agonists driving receptor internalization, primary screen, cell-based, FAP fluorogen, flow cytometry. Beta-2 adrenergic receptor (Homo sapiens), P07550. Am2.2-beta2AR cells. response, % (concentration not given with the values). 340,000 compounds, 0.43% hits;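 active = response above a set limit, near 3 SD of response in nonfluorescent compounds, cut at about 42% in these data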
Arrestin-AP2 inh: inhibitors of beta-arrestin/AP2 binding, primary screen, biochemical, GPCR trafficking, flow cytometry | FITC-arrestin peptide / GST-AP2 beads; AP2 beta2 appendage carries R879A mutation | inhibition, % at 10 µM | 340,000 compounds, 0.31% hits | beta-arrestin 1 C-terminal peptide binding to AP2 beta2-adaptin appendage (human);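 active = inhibition above a set limit, near 3 SD of compounds lacking own fluorescence, cut at about 54% in these data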;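 also: plate controls were DMSO wells for no effect and 5 µM unlabelled arrestin peptide for full effect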
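System: GST-AP2 R879A bound to glutathione beads, E. coli-expressed. Also added: 50 nM FITC-arrestin peptide. Schedule: compound with beads 12 min RT, then probe 1 h RT. Signal: bead flow cytometry, FITC channel. Read-out basis: percent response.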
Starred values were filed as active, the others as inactive.

For O=C(Nc1ccc(NC(=O)c2ccco2)c(Cl)c1)c1ccccc1 the results were MBD2 inh 3, Rin1 Abl inh 0, UHRF1 MBD2 ctr 42*, ABHD5-PLIN5 inh 1, B2AR ag -1 and Arrestin-AP2 inh 40.
For CCC(=O)N1CCc2cc(Br)c(S(=O)(=O)N3CCCC(C(=O)NC(C)(C)C)C3)cc21 (centres undefined) the results were MBD2 inh 5 and UHRF1 MBD2 ctr 1.
`O=C(CSc1nnc(-c2cccnc2)n1-c1ccccc1)Nc1cccc2ccccc12` gave MBD2 inh 2 and UHRF1 MBD2 ctr 2.
For O=C(NCc1ccccc1)C(=O)NCC(c1ccco1)N1CCN(c2ccccc2F)CC1 (centres undefined) the results were MBD2 inh 7, Rin1 Abl inh 4.7*, UHRF1 MBD2 ctr 17, ABHD5-PLIN5 inh 1, B2AR ag -3 and Arrestin-AP2 inh 7.
Nn1c(SCc2ccc([N+](=O)[O-])cc2)nnc1-c1cc(-c2ccccc2)n[nH]1 was read as MBD2 inh 7 and UHRF1 MBD2 ctr 2.
`COC(=O)[C@]12C[C@H](CC(=O)NCc3ccc(OC)c(OC)c3)C(=O)N(Cc3ccc(Cl)cc3Cl)C1=C[C@H](C(C)(C)C)O[C@@H]2C` gave MBD2 inh -4 and UHRF1 MBD2 ctr -3.
For COc1ccc(NC(=O)/C(Cl)=C(/Cl)S(=O)(=O)Cc2ccccc2)cn1 the results were MBD2 inh 0, Rin1 Abl inh 4, UHRF1 MBD2 ctr 1, ABHD5-PLIN5 inh 49*, B2AR ag 37 and Arrestin-AP2 inh -4.
O=C(CSc1nc(-c2ccccc2)c(-c2ccccc2)o1)N1CCOCC1 was read as MBD2 inh 0, Rin1 Abl inh -1, UHRF1 MBD2 ctr 92*, ABHD5-PLIN5 inh 5, B2AR ag 2 and Arrestin-AP2 inh 3.
Screening CNc1nnc(-c2cc3cc(Cl)ccc3oc2=O)s1 returned MBD2 inh -3, Rin1 Abl inh -10, UHRF1 MBD2 ctr -2, ABHD5-PLIN5 inh -1, B2AR ag -5 and Arrestin-AP2 inh -8.
`Cc1ccc(Cc2c(-c3ccc(Cl)cc3)nc3cc(C)ccn23)cc1` gave MBD2 inh 1, Rin1 Abl inh 4, UHRF1 MBD2 ctr 22* and ABHD5-PLIN5 inh 5.
`Cn1cc(Cc2ccc(C(=O)N3CCN(Cc4ccccc4)CC3)cn2)c2ccccc21` gave MBD2 inh -3, Rin1 Abl inh -3, UHRF1 MBD2 ctr -2 and ABHD5-PLIN5 inh 7.
Cc1ccc2cc(C3C(C#N)=C(N)Oc4c3ccc3cccnc43)c(=O)[nH]c2c1 (centres undefined) was read as Rin1 Abl inh 4, ABHD5-PLIN5 inh 8, B2AR ag -4 and Arrestin-AP2 inh 14.
`COc1ccccc1-c1cnc(C(O)c2cc(Cl)cc(Cl)c2)[nH]1` (centres undefined) gave MBD2 inh 5, Rin1 Abl inh 2, UHRF1 MBD2 ctr 22* and ABHD5-PLIN5 inh -4.
`NC(=O)c1sc2nc(-c3ccco3)ccc2c1N` gave MBD2 inh 12, Rin1 Abl inh 1, UHRF1 MBD2 ctr 28*, ABHD5-PLIN5 inh 9, B2AR ag -2 and Arrestin-AP2 inh 23.
For Cc1ccc(C)c(S(=O)(=O)N2CCN(C(=O)/C=C/c3ccco3)CC2)c1 the results were MBD2 inh -7, Rin1 Abl inh 2, UHRF1 MBD2 ctr -1, ABHD5-PLIN5 inh 43*, B2AR ag -4 and Arrestin-AP2 inh 25.
For COC(=O)CC1=NN(c2nc3ccccc3s2)C(=O)/C1=C/N(C)C the results were MBD2 inh -2, Rin1 Abl inh 0, UHRF1 MBD2 ctr 79*, ABHD5-PLIN5 inh 1, B2AR ag -8 and Arrestin-AP2 inh 26.
Screening O=C(CSc1ccc(-c2cccs2)nn1)c1cccs1 returned MBD2 inh 9, Rin1 Abl inh -4, UHRF1 MBD2 ctr 23*, ABHD5-PLIN5 inh -4, B2AR ag 1 and Arrestin-AP2 inh -7.
Screening Cc1ccc(-n2nc(-c3ccco3)cc2C(=O)O)cc1 returned MBD2 inh 10, Rin1 Abl inh 0, UHRF1 MBD2 ctr 31*, ABHD5-PLIN5 inh 16, B2AR ag 0 and Arrestin-AP2 inh 0.
FC(F)(F)c1cc(-c2ccccc2)nc(N2CCCCCC2)n1 was read as MBD2 inh 8, Rin1 Abl inh -4, UHRF1 MBD2 ctr 4, ABHD5-PLIN5 inh 1, B2AR ag 3 and Arrestin-AP2 inh -5.
COc1cccc(CNC(=O)COC(=O)c2c(C)nn(-c3ccccc3)c2Cl)c1 was read as MBD2 inh 1, Rin1 Abl inh 0, UHRF1 MBD2 ctr -3, ABHD5-PLIN5 inh -3, B2AR ag 6 and Arrestin-AP2 inh -6.
Cc1cc2c(=O)n(Cc3ccco3)c(SCC(=O)c3ccc(Cl)s3)nc2s1 was read as MBD2 inh -2, Rin1 Abl inh 0, UHRF1 MBD2 ctr 1, ABHD5-PLIN5 inh 4, B2AR ag 52* and Arrestin-AP2 inh 1.
`C=CCn1c(SCC(=O)O)nc2sc(CC)cc2c1=O` gave MBD2 inh -5, Rin1 Abl inh 3, UHRF1 MBD2 ctr 0, ABHD5-PLIN5 inh 2, B2AR ag 0 and Arrestin-AP2 inh -21.
O=C(NCc1ccc(F)cc1)C1CCCN(c2nc3ccccc3o2)C1 (centres undefined) was read as MBD2 inh -1 and UHRF1 MBD2 ctr -1.
NCCCC[C@@H](C(=O)N1CCNCC1)n1cc(CN)nn1 was read as MBD2 inh 1, Rin1 Abl inh -1, UHRF1 MBD2 ctr 0, ABHD5-PLIN5 inh -6, B2AR ag -1 and Arrestin-AP2 inh -7.
O=C(COc1cccc(NC(=O)c2ccccc2)c1)c1ccccc1 was read as MBD2 inh 8, Rin1 Abl inh 3, UHRF1 MBD2 ctr 27*, ABHD5-PLIN5 inh 1, B2AR ag -9 and Arrestin-AP2 inh 2.
`O=C(NC1CCC1)c1ccc(C#Cc2cccc(F)c2)cn1` gave MBD2 inh 7 and UHRF1 MBD2 ctr 17.
`CCCCNC(=O)C[C@H]1C[C@@]2(C(=O)OC)C(=C[C@H](C(C)C)O[C@@H]2C2CC2)N(Cc2ccccc2)C1=O` gave MBD2 inh 4 and UHRF1 MBD2 ctr 24*.
Screening COc1cc2c(cc1NC(=O)CSc1nnc(COc3ccccc3)n1Cc1ccco1)oc1ccccc12 returned MBD2 inh 3 and UHRF1 MBD2 ctr 2.
`CC(=O)Nc1ccc(NC(=O)C(NC(=O)c2ccc(Cl)cc2)C(C)C)cc1` (centres undefined) gave MBD2 inh -2, Rin1 Abl inh -2, UHRF1 MBD2 ctr 2 and ABHD5-PLIN5 inh 1.

Screening data (PubChem BioAssay)
